Assay results: ChEMBL document CHEMBL3745692, “Novel iodoacetamido benzoheterocyclic derivatives with potent antileukemic activity are inhibitors of STAT5 phosphorylation” (Eur J Med Chem, 2016)
pIC50: −log10 of the molar value.

Key:
[1] = biological target: T1, Signal transducer and activator of transcription 5A (Homo sapiens) (UniProt P42229); assay: Inhibition of STAT5 phosphorylation in human K562 cells at 0.5 uM after 24 hrs by flow cytometry (reference value: 315.56); assay type: cell-based
T1 sequence (whole entry): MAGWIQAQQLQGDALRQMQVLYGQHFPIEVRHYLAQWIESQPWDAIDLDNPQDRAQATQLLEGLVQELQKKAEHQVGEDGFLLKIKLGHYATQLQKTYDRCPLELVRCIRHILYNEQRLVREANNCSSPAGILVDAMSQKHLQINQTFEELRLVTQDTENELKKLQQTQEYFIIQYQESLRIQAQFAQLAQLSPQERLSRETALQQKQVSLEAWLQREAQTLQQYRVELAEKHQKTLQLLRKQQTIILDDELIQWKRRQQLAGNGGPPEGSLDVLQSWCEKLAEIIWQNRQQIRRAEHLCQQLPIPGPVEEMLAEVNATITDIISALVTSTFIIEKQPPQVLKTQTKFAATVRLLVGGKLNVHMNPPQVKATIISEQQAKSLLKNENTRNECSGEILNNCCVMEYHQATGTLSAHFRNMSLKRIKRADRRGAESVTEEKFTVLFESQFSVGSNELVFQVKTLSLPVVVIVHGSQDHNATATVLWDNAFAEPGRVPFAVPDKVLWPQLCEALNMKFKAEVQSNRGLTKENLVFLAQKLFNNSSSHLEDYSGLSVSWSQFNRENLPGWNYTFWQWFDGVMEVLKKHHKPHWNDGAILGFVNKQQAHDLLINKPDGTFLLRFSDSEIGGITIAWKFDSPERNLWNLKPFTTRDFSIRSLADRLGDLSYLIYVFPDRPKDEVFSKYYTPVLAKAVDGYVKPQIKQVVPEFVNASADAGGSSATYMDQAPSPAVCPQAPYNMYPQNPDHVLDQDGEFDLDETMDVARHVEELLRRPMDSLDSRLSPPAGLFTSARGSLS
Summary of the method: (§1)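 After 24 h exposure, about 1×10^6 K562 cells were PBS-washed and fixed/permeabilised for 20 min at 4 °C. They were then stained for 30 min at 4 °C with PE-conjugated anti-pSTAT5 monoclonal antibody, with an isotype antibody as control. Median fluorescence was read by flow cytometry and compared with untreated cells stained for pSTAT5.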

[2] = biological target: T1, Signal transducer and activator of transcription 5A (Homo sapiens); assay: Inhibition of STAT5 phosphorylation in human K562 cells at 0.5 uM after 24 hrs by flow cytometry relative to control; assay type: cell-based; summary of the method: as §1
[3] = system: K562; assay: Potency index, ratio IC50 of imatinib mesilate to IC50 of compound for antiprolifertive activity against human K562; assay type: functional
Summary of the method: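 K562 cells grown in RPMI 1640 with 10% FCS at 37 °C, 5% CO2. 2×10^5 cells/mL exposed to a range of concentrations for 48 h. Viable cells counted by trypan blue exclusion, as % of control.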

[4] = system: K562; assay: Potency index, ratio AC50 of imatinib mesilate to AC50 of compound for induction of apoptosis in human K562; assay type: functional
Summary of the method: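 K562 cells in RPMI 1640 with 10% FCS, treated 48 h over a concentration range. Apoptosis scored morphologically after acridine orange/ethidium bromide staining (≥300 cells counted, chromatin condensation, apoptotic bodies) and by annexin V-FITC/propidium iodide flow cytometry. AC50 is the concentration giving 50% apoptotic cells, mean ± SE of 2–3 experiments.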

[5] = system: K562; assay: Antiproliferative activity against human K562 cells after 48 hrs by trypan blue dye exclusion assay; assay type: functional, cell-based; conditions: K562, 48 h
[6] = system: K562; assay: Induction of apoptosis in human K562 cells after 48 hrs by annexinV and propidium iodide staining based flow cytometry; assay type: functional, cell-based; conditions: K562, 48 h
Summary of the method: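 After 48 h drug exposure, 1×10^6 cells were washed in PBS and spun at 200×g for 5 min. They were stained with FITC-annexin V plus propidium iodide for 15 min at 20 °C and annexin V-positive cells counted by flow cytometry. Apoptosis was also scored morphologically with acridine orange/ethidium bromide, counting at least 300 cells. AC50 is the concentration inducing apoptosis in 50% of cells; mean ± SE from two to three experiments.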

[7] = system: K562; assay: Cell cycle arrest in human K562 cells assessed as accumulation at G1 phase at 0.5 uM for 24 hrs by propidium iodide staining based flow cytometry (reference value: 39.27%); assay type: functional
Summary of the method: (§2)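 K562 cells in RPMI 1640 with 10% FCS, penicillin/streptomycin and L-glutamine, 5% CO2, 37 °C; exposed 24 h. Cells washed in ice-cold PBS, resuspended at 1×10^6/mL in hypotonic solution of propidium iodide 50 µg/mL in 0.1% sodium citrate plus 0.03% nonidet P-40 for 30 min. DNA content read as single-parameter flow cytometry histograms; phase distribution modelled.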

[8] = system: K562; assay: Cell cycle arrest in human K562 cells assessed as accumulation at S-phase at 0.5 uM for 24 hrs by propidium iodide staining based flow cytometry (reference value: 47.84%); assay type: functional; summary of the method: as §2
[9] = system: K562; assay: Cell cycle arrest in human K562 cells assessed as accumulation at G2M-phase at 0.5 uM for 24 hrs by propidium iodide staining based flow cytometry (reference value: 12.89%); assay type: functional; summary of the method: as §2

For `COc1cc2oc(C(=O)c3cc(OC)c(OC)c(OC)c3)c(C)c2cc1NC(=O)CI`, the Flu intensity [1] was 176, the inhibition [2] was 44% and the “Ratio IC50” value [3] was 3.1. The “Ratio IC50” value [4] was 2.7, the pIC50 [5] was 7.15 and the AC50 [6] was 250 nM. For the same molecule, the Activity [7] was 35.78%, the Activity [8] was 35.47% and the Activity [9] was 28.76%.
